Screening results: PubChem BioAssay, Broad Institute
This excerpt belongs to a sample that is enriched for hits.
T cruzi growth-1: T. cruzi intracellular proliferation inhibitors, primary screen, cell-based, beta-gal Tulahuen parasites, NIH3T3 host, luminescence. inhibition, % at 8.34 µM. hit rate 5.9% among 77,000. T. cruzi beta-gal in NIH3T3, GalScreen luminescence, 90 h;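 active means mean inhibition above about 93%, with at least 55% of replicates each passing it, limit read from the data, passing the limit was not always enough; inconclusive means only one of those two conditions holds; inactive means neither condition holds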
IDH1 mut inh: inhibitors of IDH1 R132H reductase, primary screen, biochemical, plate reader, single point | Isocitrate dehydrogenase [NADP] cytoplasmic (Homo sapiens), O75874 | diaphorase/resazurin fluorescence, 60 min | inhibition, % at 10 µM | hit rate 0.18% among 70,000; in the data active means inhibition above about 34%; inconclusive means no clear call, values can overlap the other calls; inactive means below about 11%
KDM4C inh: inhibitors of GASC-1 (KDM4C) histone demethylase, primary screen, biochemical, single concentration HTS; Lysine-specific demethylase 4C (Homo sapiens), Q9H3R0; GST-KDM4C 2-372, H3K9me3 peptide, LANCE TR-FRET; inhibition, % at 12.5 µM; hit rate 0.15% among 96,000; AID 720574, 2013;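 active means mean replicate inhibition above about 25%, with at least 55% of replicates also reaching it, limit read from the data, passing the limit was not always enough; inconclusive means only one of those two conditions met; inactive means neither condition met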
Target sequence (Q9H3R0 2-372 limits assumed): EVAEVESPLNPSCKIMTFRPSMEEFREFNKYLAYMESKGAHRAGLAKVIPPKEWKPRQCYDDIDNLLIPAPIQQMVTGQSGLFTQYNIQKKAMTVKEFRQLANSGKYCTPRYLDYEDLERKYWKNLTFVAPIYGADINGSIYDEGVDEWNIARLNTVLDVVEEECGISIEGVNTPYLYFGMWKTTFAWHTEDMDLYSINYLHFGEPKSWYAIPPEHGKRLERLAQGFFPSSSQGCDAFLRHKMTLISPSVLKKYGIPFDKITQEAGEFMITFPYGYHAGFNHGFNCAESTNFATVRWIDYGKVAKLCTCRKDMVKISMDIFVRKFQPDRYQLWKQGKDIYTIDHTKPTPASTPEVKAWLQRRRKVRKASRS
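System – N-terminal GST-fused human GASC-1 (KDM4C) fragment, residues 2-372 · Input – enzyme final amount 10 nM · Technique – LANCE TR-FRET, Eu antibody, ULight-streptavidin, EDTA, ex 340 nm, em 618/671 nm · Medium – HEPES buffer, pH 7.5, plus ascorbate · Incubation – enzyme reaction 30 min, then detection 60 min, both room temperature · Reagent – H3K9me3 peptide with Fe(II)/2OG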
T cruzi growth-2: T. cruzi intracellular proliferation inhibitors, confirmation, cell-based, NIH3T3 host, beta-gal parasite, luminescence, cherry-pick; shares compounds with T cruzi growth-1; T. cruzi beta-gal in NIH3T3, GalScreen luminescence, 90 h; inhibition, % at 8.35 µM; hit rate 72% among 5,600; AID 651739, 2012;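 active means mean replicate inhibition above about 95% and at least 55% of replicates individually reaching it, limit read from the data; inconclusive means only one of the two criteria is met; inactive means neither criterion is met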
T cruzi growth-3: inhibitors of intracellular T. cruzi replication, confirmation, NIH3T3 host cells, beta-gal parasites, cherry-pick, set 2; inhibition, % at 2.09 µM; T. cruzi beta-gal in NIH3T3, GalScreen luminescence, 90 h; AID 651740, 2012; hit rate 21% among 5,600; shares compounds with T cruzi growth-1;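 active means mean inhibition above about 95%, with at least 55% of replicates also reaching it, limit read from the data; inconclusive means meets just one of the two conditions; inactive means meets neither condition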
NIH3T3 tox: cytotoxicity in mouse NIH/3T3 fibroblasts, confirmation, cytotoxicity control for T. cruzi proliferation inhibitor project, cell-based, cherry-pick, single point. shares compounds with T cruzi growth-1. NIH/3T3 viability, CellTiter-Glo ATP luminescence, 90 h. cytotoxicity (signal decrease), % at 8.35 µM. hit rate 14% among 5,600. AID 651742, 2012;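 active means mean signal decrease across replicates above about 35% based on untreated-well scatter, with enough replicates individually passing, limit read from the data; inconclusive means no rule stated though some were filed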
3T3 cytotox 2: NIH/3T3 fibroblast cytotoxicity, confirmation, cytotoxicity control, cell-based, cherry-pick, single point, set 2 | shares compounds with T cruzi growth-1 | NIH/3T3 viability, CellTiter-Glo ATP luminescence, 90 h | inhibition, % at 24.9 µM | hit rate 56% among 5,600 | AID 651744, 2012;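 active means mean loss of cell viability signal at or above a set limit, and enough replicates individually reaching it; inconclusive means meets only the mean limit or only the replicate share; inactive means meets neither condition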
A number is an active result.

`COc1ccc(NC(=O)Nc2ccc3c(c2)C(=O)N([C@H](C)CO)C[C@@H](C)[C@H](CN(C)Cc2ccccc2)OCCCC[C@H](C)O3)cc1` gave T cruzi growth-1 inactive, IDH1 mut inh inactive and KDM4C inh inactive.
C[C@H](CO)N1C[C@H](C)[C@H](CN(C)Cc2ccc(C(F)(F)F)cc2)Oc2ccc(NC(=O)Nc3cccc4ccccc34)cc2C1=O was read as T cruzi growth-1 inactive, IDH1 mut inh inactive and KDM4C inh inactive.
For C[C@@H]1CN([C@@H](C)CO)C(=O)c2cc(C#CCN(C)C)cnc2O[C@@H]1CN(C)Cc1ccccc1 the results were T cruzi growth-1 inactive and IDH1 mut inh inactive.
`C[C@H](CO)N1C[C@H](C)[C@@H](CN(C)Cc2ccc3c(c2)OCO3)Oc2ccc(NC(=O)CCCCCC(=O)Nc3ccccc3N)cc2CC1=O` gave T cruzi growth-1 101, IDH1 mut inh inactive, KDM4C inh inactive, T cruzi growth-2 109, T cruzi growth-3 inactive, NIH3T3 tox inactive and 3T3 cytotox 2 inactive.
COc1ccc2c3c([nH]c2c1)[C@@H](CO)N(C)CC31CCN(S(=O)(=O)c2cccc(F)c2)CC1 was read as KDM4C inh inactive.
Screening CO[C@H]1C[C@@H]2CC[C@@H](C)[C@@](O)(O2)C(=O)C(=O)N2CCCC[C@H]2C(=O)O[C@H](C(C)CC2CC[C@@H](O)[C@H](OC)C2)CC(=O)[C@H](C)/C=C(\C)[C@@H](O)[C@@H](OC)C(=O)[C@H](C)C[C@H](C)/C=C/C=C/C=C\1C (stereo not given in full) returned IDH1 mut inh inactive.
C[C@@H]1CN([C@@H](C)CO)C(=O)c2cccc(NC(=O)c3cnccn3)c2O[C@@H]1CN(C)Cc1ccc(C(=O)Nc2ccccc2N)cc1 was read as T cruzi growth-1 106, KDM4C inh inactive, T cruzi growth-2 inactive, T cruzi growth-3 inactive, NIH3T3 tox 47 and 3T3 cytotox 2 91.
COc1cccc(NC(=O)N(C)C[C@@H]2Oc3cc(C#Cc4ccc(F)cc4)ccc3S(=O)(=O)N([C@H](C)CO)C[C@@H]2C)c1 was read as T cruzi growth-1 117.5, IDH1 mut inh inactive, KDM4C inh inactive, T cruzi growth-2 98.8, T cruzi growth-3 110.7, NIH3T3 tox 49.9 and 3T3 cytotox 2 37.6.
`CCCC#Cc1ccc2c(c1)O[C@@H](CN(C)Cc1ccc3c(c1)OCO3)[C@@H](C)CN([C@H](C)CO)S2(=O)=O` gave T cruzi growth-1 109, IDH1 mut inh inactive, KDM4C inh inactive, T cruzi growth-2 inactive, T cruzi growth-3 105, NIH3T3 tox inactive and 3T3 cytotox 2 103.
`COc1ccc(-n2c(SCC(=O)Nc3cccc(C)c3C)nnc2-c2ccccc2)cc1` gave IDH1 mut inh inactive.
For Cc1ccc(C(=O)O)cc1NC(=O)COc1ccc(C(C)(C)C)cc1 the results were IDH1 mut inh inactive.
`C[C@@H]1CN([C@H](C)CO)C(=O)c2cc(NC(=O)C3CCCCC3)ccc2O[C@@H](C)CCCCO[C@@H]1CN(C)S(=O)(=O)c1ccc(Cl)cc1` gave T cruzi growth-1 102, IDH1 mut inh inactive, KDM4C inh inactive, T cruzi growth-2 104, T cruzi growth-3 inactive, NIH3T3 tox inactive and 3T3 cytotox 2 inactive.
Cn1c(SCC(=O)N2CCc3ccccc32)nnc1-c1ccco1 was read as IDH1 mut inh inactive.
Cc1ccc(S(=O)(=O)N(C)C[C@H]2Oc3cc(C4=CCCC4)ccc3S(=O)(=O)N([C@@H](C)CO)C[C@@H]2C)cc1 was read as IDH1 mut inh inactive and KDM4C inh inactive.
Screening COc1cccc(S(=O)(=O)N2CCCCN3[C@H](CO)[C@@H](c4ccc(C#CC(C)C)cc4)[C@@H]3C2)c1 returned T cruzi growth-1 inconclusive, KDM4C inh inactive, T cruzi growth-2 99, T cruzi growth-3 inactive, NIH3T3 tox inactive and 3T3 cytotox 2 55.
For Cc1ccc(S(=O)(=O)N(C)C[C@@H]2OCCCC[C@H](C)Oc3ccc(NC(=O)Nc4cccc5ccccc45)cc3C(=O)N([C@H](C)CO)C[C@H]2C)cc1 the results were IDH1 mut inh inactive and KDM4C inh inactive.
Screening Cc1ccc(S(=O)(=O)N(C)C[C@@H]2Oc3ccc(NC(=O)CCN4CCOCC4)cc3C(=O)N([C@H](C)CO)C[C@H]2C)cc1 returned T cruzi growth-1 inactive, IDH1 mut inh inactive and KDM4C inh inactive.
For COC(=O)c1ccccc1NC(=O)COc1cc(C)c(Br)c(C)c1 the results were IDH1 mut inh inactive.
For CN1C(=O)c2cc(NC(=O)c3ccc(C(F)(F)F)cc3)ccc2OC[C@@H]2O[C@@H](CC(=O)NC3Cc4ccccc4C3)CC[C@H]21 the results were T cruzi growth-1 99.8, KDM4C inh inactive, T cruzi growth-2 105.8, T cruzi growth-3 inactive, NIH3T3 tox inconclusive and 3T3 cytotox 2 43.0.
`Cc1ccc(S(=O)(=O)Nc2ccc3c(c2)C(=O)N([C@@H](C)CO)C[C@@H](C)[C@@H](CN(C)Cc2ccccc2)OCCCC[C@H](C)O3)cc1` gave T cruzi growth-1 inactive, IDH1 mut inh inactive and KDM4C inh inactive.
CCc1ccccc1NC(=O)c1ccccc1S(=O)(=O)c1ccccc1[N+](=O)[O-] was read as IDH1 mut inh inactive.
For C[C@@H]1CN([C@@H](C)CO)C(=O)Cc2cc(NS(=O)(=O)c3ccc(F)cc3)ccc2O[C@@H]1CN(C)Cc1ccc2c(c1)OCO2 the results were T cruzi growth-1 inactive, IDH1 mut inh inactive and KDM4C inh inactive.
Screening Cc1ccc(S(=O)(=O)Nc2ccc3c(c2)C(=O)N([C@H](C)CO)C[C@@H](C)[C@H](CN(C)S(=O)(=O)c2ccccc2)OCCCC[C@@H](C)O3)cc1 returned T cruzi growth-1 107, KDM4C inh inactive, T cruzi growth-2 106, T cruzi growth-3 inactive, NIH3T3 tox inactive and 3T3 cytotox 2 inactive.
CN(C)CC(=O)N1CCCCN2[C@@H](CO)[C@H](c3ccc(/C=C/c4ccccc4)cc3)[C@@H]2C1 was read as T cruzi growth-1 97, KDM4C inh inactive, T cruzi growth-2 inconclusive, T cruzi growth-3 102, NIH3T3 tox 117 and 3T3 cytotox 2 102.
O=C(Nc1ccccc1)N1CCCCN2[C@H](CO)[C@H](c3ccc(-c4ccccc4F)cc3)[C@@H]2C1 was read as T cruzi growth-1 101, KDM4C inh inactive, T cruzi growth-2 111, T cruzi growth-3 inactive, NIH3T3 tox inactive and 3T3 cytotox 2 inactive.
